Measured values as given in ChEMBL document CHEMBL1240347, “MK-7009, a potent and selective inhibitor of hepatitis C virus NS3/4A protease” (Antimicrob Agents Chemother, 2010).

Tests used:
[1] = system: Hepatitis C virus; assay: Antiviral activity against Hepatitis C virus containing NS3/A156T protease mutant activity by TaqMan-based assay; assay type: functional, organism-based, Hepacivirus hominis
In short: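 Panel of stable HCV replicon cell lines carrying NS3 protease mutations. Replicon RNA read out by a TaqMan-based assay, and EC50 values determined.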

[2] = Inhibition of human Chymotrypsin
[3] = Inhibition of Hepatitis C virus genotype 2b NS3/4A protease activity; design: species or system Hepatitis C virus subtype 2b
In short: (§1)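 Recombinant NS3/4A protease was expressed in and purified from E. coli. Inhibition was measured by a time-resolved, internally quenched fluorescence assay at low enzyme concentration. Kis were reported.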

[4] = AUC (0-24 hrs) in rhesus monkey at 2 mg/kg, iv by LC/MS/MS analysis; assay type: ADME, organism-based, Macaca mulatta; design: time < 24 hr, dose 2 mg/kg, route intravenous; settings: plasma
In short: (§2)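 Fasted animals received an intravenous bolus in DMSO at 1.0 ml/kg (rat), 0.1 ml/kg (dog) or 0.1 ml/kg (rhesus), with n = 3. Blood was drawn into EDTA tubes, and plasma was separated by centrifugation and stored at −70°C. Drug was quantified by LC/MS/MS after protein precipitation.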

[5] = Inhibition of Hepatitis C virus genotype 1a NS3/4A protease activity; design: species or system Hepatitis C virus subtype 1a; in short: as §1
[6] = system: Pan troglodytes; assay: AUC in chimpanzee at 10 mg/kg, po from 0 to 24 hrs by LC/MS/MS analysis; settings: in vivo
[7] = Metabolic stability in dog liver assessed as drug level at 5 mg/kg, po after 24 hrs by LC/MS/MS analysis; assay type: ADME, organism-based, Canis lupus familiaris; design: dose 5 mg/kg, route oral; settings: read-out: Drug uptake
In short: (§3)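 Single oral dose in polyethylene glycol 400 (2.0 ml/kg). A liver biopsy (~200 μl) was taken under sedation and homogenized in 4 volumes of deionized water. Drug was quantified by LC/MS/MS after protein precipitation.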

[8] = Metabolic stability in rhesus monkey liver assessed as drug level at 5 mg/kg, po after 24 hrs by LC/MS/MS analysis; assay type: ADME, organism-based, Macaca mulatta; design: dose 5 mg/kg, route oral; settings: read-out: Drug uptake; in short: as §3
[9] = Volume of distribution in rhesus monkey at 2 mg/kg, iv by LC/MS/MS analysis; assay type: ADME, organism-based, Macaca mulatta; design: dose 2 mg/kg, route intravenous; settings: in vivo
In short: (§4)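 Fasted animals received an IV bolus in DMSO at 1.0 ml/kg for rats and 0.1 ml/kg for dogs and rhesus monkeys, at 2 mg/kg; n = 3 per species. Blood was drawn into EDTA tubes at set times, and plasma was separated by centrifugation and stored at −70°C. Drug was quantified by LC/MS/MS after protein precipitation.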

[10] = Volume of distribution in dog at 2 mg/kg, iv by LC/MS/MS analysis; assay type: ADME, organism-based, Canis lupus familiaris; design: dose 2 mg/kg, route intravenous; settings: in vivo; in short: as §4
[11] = system: Hepatitis C virus; assay: Antiviral activity against Hepatitis C virus containing NS3/4a ps41 sequence by transient cell-base protease activity; assay type: functional, organism-based, Hepacivirus hominis
In short: (§5)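 Transient cell-based phenotype assay of protease activity, using NS3/4A sequences cloned from plasma of HCV-infected patients. EC50s were determined.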

[12] = AUC (0-24 hrs) in dog at 5 mg/kg, po by LC/MS/MS analysis; assay type: ADME, organism-based, Canis lupus familiaris; design: time < 24 hr, dose 5 mg/kg, route oral; settings: plasma
In short: (§6)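 Dosed orally as a solution in polyethylene glycol 400 (2.0 ml/kg), with n = 3. EDTA plasma was centrifuged off and held at −70°C. Drug levels were determined by LC/MS/MS following protein precipitation.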

[13] = system: Hepatitis C virus; assay: Antiviral activity against Hepatitis C virus genotype 1b infected in […] cell by cell-based HCV replicon assay in presence of 10% fetal bovine serum; assay type: functional, organism-based, Hepacivirus hominis
In short: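 Stable genotype 1b (con1) replicon cell line HB1, assayed in medium with 10% fetal bovine serum.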

[14] = Cytotoxicity against […] cells; assay type: cell-based; settings: HB1
[15] = system: Hepatitis C virus; assay: Antiviral activity against Hepatitis C virus containing NS3/4a ps40 sequence by transient cell-base protease activity; assay type: functional, organism-based, Hepacivirus hominis; in short: as §5
[16] = target: T1, Cathepsin K (Homo sapiens, UniProt P43235); assay: Inhibition of human Cathepsin K
T1 sequence (P43235 whole entry): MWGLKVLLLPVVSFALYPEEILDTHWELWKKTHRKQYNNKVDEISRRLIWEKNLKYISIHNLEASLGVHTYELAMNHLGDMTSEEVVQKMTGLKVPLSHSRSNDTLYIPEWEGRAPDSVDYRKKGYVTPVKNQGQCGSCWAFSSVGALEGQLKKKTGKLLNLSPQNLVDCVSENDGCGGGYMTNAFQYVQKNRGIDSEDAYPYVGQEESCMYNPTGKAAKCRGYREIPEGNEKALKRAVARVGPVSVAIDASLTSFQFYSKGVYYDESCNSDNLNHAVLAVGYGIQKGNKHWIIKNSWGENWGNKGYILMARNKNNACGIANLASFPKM

[17] = AUC (0-24 hrs) in chimpanzee at 10 mg/kg, po by LC/MS/MS analysis; assay type: ADME, organism-based, Pan troglodytes; design: time < 24 hr, dose 10 mg/kg, route oral; settings: plasma
In short: (§7)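 Two HCV-uninfected chimpanzees (about 57 and 52 kg) drank the dose voluntarily in a chocolate milk vehicle (0.67 ml/kg). EDTA plasma was stored at −70°C and quantified by LC/MS/MS after protein precipitation.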

[18] = target: Cathepsin S (Homo sapiens, UniProt P25774); assay: Inhibition of human Cathepsin S
Chain of Cathepsin S (P25774 whole entry): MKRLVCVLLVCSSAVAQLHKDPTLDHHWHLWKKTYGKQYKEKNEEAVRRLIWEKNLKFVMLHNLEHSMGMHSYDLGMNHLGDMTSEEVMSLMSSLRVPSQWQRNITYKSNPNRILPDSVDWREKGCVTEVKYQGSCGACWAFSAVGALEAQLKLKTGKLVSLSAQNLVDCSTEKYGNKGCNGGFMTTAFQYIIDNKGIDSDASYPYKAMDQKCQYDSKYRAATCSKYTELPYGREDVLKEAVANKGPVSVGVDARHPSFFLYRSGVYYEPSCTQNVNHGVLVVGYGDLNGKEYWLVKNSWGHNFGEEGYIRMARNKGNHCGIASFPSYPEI

[19] = target: Procathepsin L (Homo sapiens, UniProt P07711); assay: Inhibition of human Cathepsin L
Chain of Procathepsin L (P07711 whole entry): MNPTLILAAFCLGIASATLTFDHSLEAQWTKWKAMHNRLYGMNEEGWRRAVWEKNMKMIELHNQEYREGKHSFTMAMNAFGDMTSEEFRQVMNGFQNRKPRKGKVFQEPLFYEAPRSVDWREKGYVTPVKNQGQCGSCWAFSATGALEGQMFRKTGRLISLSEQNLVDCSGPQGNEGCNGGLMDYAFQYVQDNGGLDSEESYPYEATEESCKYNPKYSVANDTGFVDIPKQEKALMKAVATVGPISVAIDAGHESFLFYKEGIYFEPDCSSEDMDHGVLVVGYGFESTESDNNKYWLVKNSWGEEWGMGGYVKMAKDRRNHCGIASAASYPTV

[20] = Half life in rhesus monkey at 2 mg/kg, iv by LC/MS/MS analysis; assay type: ADME, organism-based, Macaca mulatta; design: dose 2 mg/kg, route intravenous; settings: in vivo; in short: as §2
[21] = Plasma clearance in dog at 2 mg/kg, iv by LC/MS/MS analysis; assay type: ADME, organism-based, Canis lupus familiaris; design: dose 2 mg/kg, route intravenous; in short: as §2
[22] = Half life in dog at 2 mg/kg, iv by LC/MS/MS analysis; assay type: ADME, organism-based, Canis lupus familiaris; design: dose 2 mg/kg, route intravenous; settings: in vivo; in short: as §2
[23] = system: Hepatitis C virus; assay: Antiviral activity against Hepatitis C virus containing NS3/4a ps30 sequence by transient cell-base protease activity; assay type: functional, organism-based, Hepacivirus hominis; in short: as §5
[24] = system: Hepatitis C virus; assay: Antiviral activity against Hepatitis C virus containing NS3/F43S protease mutant activity by TaqMan-based assay; assay type: functional, organism-based, Hepacivirus hominis
[25] = Metabolic stability in chimpanzee liver assessed as drug level at 10 mg/kg, po after 12 hrs by LC/MS/MS analysis; assay type: ADME, organism-based, Pan troglodytes; design: dose 10 mg/kg, route oral; settings: read-out: Drug uptake
In short: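 Two uninfected chimpanzees were dosed orally in chocolate milk vehicle (0.67 ml/kg). A liver biopsy (~200 μl) was taken under sedation at the single 12-h time point, homogenized in 4 volumes of deionized water, and analysed by LC/MS/MS after protein precipitation.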

[26] = Cmax in dog at 5 mg/kg, po by LC/MS/MS analysis; assay type: ADME, organism-based, Canis lupus familiaris; design: dose 5 mg/kg, route oral; settings: in vivo; in short: as §6
[27] = system: Hepatitis C virus; assay: Antiviral activity against Hepatitis C virus genotype 1b infected in […] cell by cell-based HCV replicon assay in presence of 50% normal human serum; assay type: functional, organism-based, Hepacivirus hominis
In short: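 Stable genotype 1b (con1) replicon cell line HB1, assayed in the presence of 50% normal human serum.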

[28] = Half life in rat at 2 mg/kg, iv by LC/MS/MS analysis; assay type: ADME, organism-based; design: dose 2 mg/kg, route intravenous; settings: in vivo; in short: as §2
[29] = Volume of distribution in rat at 2 mg/kg, iv by LC/MS/MS analysis; assay type: ADME, organism-based; design: dose 2 mg/kg, route intravenous; settings: in vivo; in short: as §4
[30] = Cmax in Chimpanzee at 10 mg/kg, po by LC/MS/MS analysis; assay type: ADME, organism-based, Pan troglodytes; design: dose 10 mg/kg, route oral; settings: in vivo; in short: as §7
[31] = system: Hepatitis C virus; assay: Antiviral activity against Hepatitis C virus containing NS3/4a ps38 sequence by transient cell-base protease activity; assay type: functional, organism-based, Hepacivirus hominis; in short: as §5
[32] = Plasma clearance in rat at 2 mg/kg, iv by LC/MS/MS analysis; assay type: ADME, organism-based; design: dose 2 mg/kg, route intravenous; in short: as §4
[33] = system: Hepatitis C virus genotype 1b; assay: Antiviral activity against Hepatitis C virus genotype 1b containing NS3/con1 protease mutant by TaqMan-based assay; settings: subtype 1b

## CC[C@@H]1C[C@]1(NC(=O)[C@@H]1C[C@@H]2CN1C(=O)[C@H](C(C)(C)C)NC(=O)OCC(C)(C)CCCCc1cccc3c1CN(C3)C(=O)O2)C(=O)NS(=O)(=O)C1CC1 [VANIPREVIR]
[1]
  EC50: 200 nM
[2]
  IC50: 520 nM
[3]
  Ki: 1.4 nM
[4]
  AUC(0-t) at 24 h: 2.5 µM·h
[5]
  Ki: 0.07 nM
[6]
  AUC: 5.2 µM·h
[7]
  concentration at 24 h: 600 nM
[8]
  concentration at 24 h: 200 nM
[9]
  Vd: 0.4 L/kg
[10]
  Vd: 0.3 L/kg
[11]
  EC50: 19 nM
[12]
  AUC(0-t) at 24 h: 1.2 µM·h
[13]
  EC50: 5 nM
[14]
  EC50: > 50 µM
[15]
  EC50: 2.9 nM
[16]
  IC50: > 10 µM
[17]
  AUC(0-t) at 24 h: 5.2 µM·h
[18]
  IC50: > 10 µM
[19]
  IC50: > 10 µM
[20]
  half-life: 78 min
[21]
  clearance: 11 mL/min/kg
[22]
  half-life: 72 min
[23]
  EC50: 27 nM
[24]
  EC50: 7.8 nM
[25]
  concentration at 12 h: 31 µM
[26]
  Cmax: 500 nM
[27]
  EC50: 13 nM
[28]
  half-life: 54 min
[29]
  Vd: 1.9 L/kg
[30]
  Cmax: 900 nM
[31]
  EC50: 6 nM
[32]
  clearance: 74 mL/min/kg
[33]
  EC50: 1.6 nM
